System: MS2 coat protein
Assay: apparent Kd, MS2 coat protein; higher = weaker binding; RNA-MaP array; FMN 200 µM where present
Outline: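 Stalled E. coli RNA polymerase transcribed the designs on Illumina sequencing-chip clusters. SNAP-549-labelled MS2 coat protein was titrated from 0.7 or 1.5 nM, doubling to 3 µM, without and then with constant ligand, in 100 mM Tris-HCl pH 7.5, 80 mM KCl, 4 mM MgCl2, BSA, DTT, yeast tRNA and Tween-20. Per-cluster binding curves were fitted to green signal normalised to red-channel RNA signal and control-cluster median Fmax. The apparent Kd is the median of the filtered fits.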

[1] = designed as: OFF switch for flavin mononucleotide, no ligand
[2] = ligand present: flavin mononucleotide, designed as: OFF switch for flavin mononucleotide
[3] = designed as: ON switch for flavin mononucleotide, no ligand
[4] = ligand present: flavin mononucleotide, designed as: ON switch for flavin mononucleotide

Sequence: CAGAAGUCAGGAUAUCCUGCUCGUCACUUGCGUGAUGAGUAGGAGAAGGGACAUGAGGAUCACCCAUGUAAAGG
- apparent Kd [1]: 0.144 µM
- apparent Kd [2]: 0.411 µM

Sequence: UAUAUGUCAGGAUAUUAGUAGUGGACGAAUAAGACUACUGCUGAGAAGGGACAUGAGGAUCACCCAUGUUCCUC
- apparent Kd [1]: 0.0202 µM
- apparent Kd [2]: 0.172 µM

Sequence: CCGGUUGGCGCAGGAUAUACAUGAGGAUCACCCAUGUUCAUCAGGAUCACCGAUGAGUUUUUGUUGUAGAAGGGUGGCCCGGCC
- apparent Kd [1]: 0.0352 µM
- apparent Kd [2]: 0.0372 µM

Sequence: AAAACGUCAGGAUAUCCAAUAUAUGACAUGAGGAUCACCCAUGUUUCCACUCGUACCUCCGGAGAAGGGACAAAUA
- apparent Kd [1]: 0.0415 µM
- apparent Kd [2]: 0.034 µM

Sequence: UUGAAGAACUAAGGAUAUUGAAUACAUAUGUUUAACAUGAGGAUCACCCAUGUGGGUUGCGGUAUCGAGAAGGUAGAUUACUAG
- apparent Kd [3]: 0.115 µM
- apparent Kd [4]: 0.104 µM

Sequence: AAAAUCAAUAGAGGAUAUUCAUACACUACAUACGGAGAAGGCUAACAAUCAUGAGGACAUGAGGAUCACCCAUGUUGUGACCAU
- apparent Kd [3]: 0.0259 µM
- apparent Kd [4]: 0.0171 µM

Sequence: GCAGCACAGUUUUACAUGAGGAUCACCCAUGUCUAUUGAGAUGAGGAUAUGCAUCGAAUGAAGUUGCAGAAGGCAUUGUGCUGC
- apparent Kd [3]: 0.0112 µM
- apparent Kd [4]: 0.00646 µM

Sequence: UCGCUGCGAGGAUAUACGUGCGCGCGCUUUCGUUUGCGCGUACAUGAGGAUCACCCAUGUAGAAGGCGCGCUGC
- apparent Kd [1]: 0.0162 µM
- apparent Kd [2]: 0.0158 µM

Sequence: CCAUGACAAAGUCAUGGAUAACGAACAUGAGGAUCACCCAUGUAGGAUAUGCUACUCAAAGAGUAGCAGAAGGACAUGUGUCUU
- apparent Kd [1]: 0.0327 µM
- apparent Kd [2]: 0.165 µM

Sequence: UGCAUGUAAGGAUAUGCAUCCGCCGACGUCCCGGCGCCACAGCAGAAGGUACAUGAGGAUCACCCAUGUGUCCC
- apparent Kd [1]: 0.0213 µM
- apparent Kd [2]: 0.0492 µM

Sequence: GUGUUGUCAGGAUAUCUUACAUAACUAUCGUUGUUACCAUUGGAGAAGGGACAUGAGGAUCACCCAUGUUAUCG
- apparent Kd [1]: 0.0243 µM
- apparent Kd [2]: 0.0254 µM

Sequence: UGUCGGAGCAGAGGAUAUUACAUGAGGAUCACCCAUGUAUGAACCAAUAGCUGGAAACAGCAAUGUAAGAAGGCUGCUCAGACA
- apparent Kd [1]: 0.0119 µM
- apparent Kd [2]: 0.137 µM

Sequence: GCUGACGUAGGAUAUCAAUAGCCUCACAUGAGGAUCACCCAUGUCGGUAGGUGUACUGGAUGAGAAGGACGUCGUU
- apparent Kd [1]: 0.0383 µM
- apparent Kd [2]: 0.0239 µM

Sequence: GUUCUUCCUGUAAGGAUAUCCAUGUAUCAAUUUAUGGAGAAGGUACAUGAGGAUCACCCAUGUCACCCGCGUUA
- apparent Kd [1]: 0.0209 µM
- apparent Kd [2]: 0.0507 µM

Sequence: GUACUGAAGCUUUGCUUUAGUCGUACAUGAGGAUCACCCAUGUAGGAUAUGGUAGGCUUUGCUUACUAGAAGGAUAGAGUGAUU
- apparent Kd [2]: 0.0398 µM

Sequence: GGAUAGGACAGAGGAUAUACGUGCUAGAGAUACUAGCUAAUAAUCCUUACAUGAGGAUCACCCAUGUAGAAGGCUGUCCUAUCG
- apparent Kd [1]: 0.02 µM
- apparent Kd [2]: 0.0451 µM

Sequence: AUGCUUAUCGAAGGAUAUGGUUACAUGAGGAUCACCCAUGUUAUGAUUGGUUACUUGUUUAGUUUCCAGAAGGUCGAUUAGUUA
- apparent Kd [1]: 0.0588 µM
- apparent Kd [2]: 0.225 µM

Sequence: GGAGCACACAUUUACAUGAGGAUCACCCAUGUCAAAAGACAUGAGGAUAUGGAUCCGAAAAGGAUCCAGAAGGCAUGGUGCUCC
- apparent Kd [3]: 0.106 µM
- apparent Kd [4]: 0.00838 µM

Sequence: UUAGUUACGGGAGGAUAUGUCACCCUGGGUCACAUGAGGAUCACCCAUGUGACAGAAGGCCCAAUUAUGGUGCCCAGGGCGCCU
- apparent Kd [1]: 0.00584 µM
- apparent Kd [2]: 0.0228 µM

Sequence: AUUACAAUUGUAUACAUGAGGAUCACCCAUGUCAAAAGUCAUGAGGAUAUGGUAUUGUAGUUAUUCCAGAAGGCAUAAAGCUAA
- apparent Kd [3]: 0.0292 µM
- apparent Kd [4]: 0.0164 µM

Sequence: AGUAACAGAGGAUAUACUGUUUUAUGUAUUUAUUAUUUUAAACAUGAGGAUCACCCAUGUAGAAGGCUGAAUGA
- apparent Kd [1]: 0.0245 µM
- apparent Kd [2]: 0.0233 µM

Sequence: GGACGUCUCAUUAACAUGAGGAUCACCCAUGUCAAAAGACAUGAGGAUAUGGAUCCUAAUUGGAUCCAGAAGGCAUGGACGUCC
- apparent Kd [3]: 0.939 µM
- apparent Kd [4]: 0.0592 µM

Sequence: AAAAGACAUGAGGAUCACCCAUGUCAAGACAUAGGAGGAUAUGUCUGGAAAAAAGACUGGACAGAAGGCCUUUGUC
- apparent Kd [3]: 0.0199 µM
- apparent Kd [4]: 0.0174 µM

From the EternaBench riboswitch data
